Assay results from PubChem BioAssay.
Active and inactive are the calls of the source.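 The calls were made as follows, unless noted: active = Her2 level under about 52% in both replicate screens, with viability over 70% of control (limit read from the data); inconclusive = Her2 under the limit in one screen only, or viability under 70%; inactive = Her2 level above the set limit.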

Legend:
[1] = Her2 expression decrease, cell viability multiplex – SKBR3 breast tumor cells, AlphaScreen, ATP viability, primary screen (AID 461); conditions: SKBR3 Her2 protein level, 18-24 h, measured here: SKBR3 viability, ATP luminescence, at 10 µM;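 as to Her2 level: lower value means less Her2 protein in the cells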;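 as to viability: percent of carrier control wells set as 100% viability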
[2] = biological target: Receptor tyrosine-protein kinase erbB-2 (Homo sapiens) (UniProt P04626); experiment: as above; conditions: 18-24 h, at 10 µM, stronger effect = lower value
[3] = reduced viability of SK-BR-3 breast cancer cells – cell-based, 24 h, human, pilot screen (AID 572;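 active = viability at or below 10% of carrier control in both of two separate runs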;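 also: compound exposure lasted between 18 and 24 h rather than exactly 24 h; 100% = carrier-treated control wells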); conditions: SK-BR-3 viability, CellTiter-Glo luminescence, at 10 µM, stronger effect = lower value
[4] = HUVEC growth inhibition – cell-based, human, primary screen (AID 575;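 active = viability at or below 30% in both replicate assays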;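 also: 100% = median of untreated cell wells with 0.1% DMSO on each plate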); conditions: HUVEC proliferation, CellTiter-Glo luminescence, 72 h; at 10 µM; stronger effect = lower value
Method in brief: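 material = primary HUVEC, no more than 12 passages | input = 1250 cells per well | controls = vehicle and MePR control wells | measured by = CTG luminescence | times = 72 h compound incubation | format = collagen-coated 384-well format | read-out = % viability vs DMSO wells | doses = single 10 µM dose, 0.1% DMSO, from 5x medium stock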

[5] = H69AR cell proliferation blockers – human, duplicate replicates, primary screen (AID 580;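 active = viability at or under a set limit in both replicates, limit being median viability minus 3 SD, cut at about 48% in these data, passing the limit was not always enough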;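 also: 100% = mean luminescence of untreated wells and 0% = no signal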); conditions: H69AR lung tumor cells viability, ATP luminescence, 72 h; at 10 µM; stronger effect = lower value
[6] = MRP1 drug-resistance reversers in H69AR cells – cell-based, doxorubicin co-treatment, pilot screen (AID 601;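 active = viability loss from added drug above about 55%, and viability with drug at most 40%, in both replicates, limit read from the data, passing the limit was not always enough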); conditions: CellTiter-Glo, 72 h, at 10 µM; for differential viability (reversal): stronger effect = higher value
[7] = yeast transport mutant growth inhibition pilot in 384-well plates, post-Golgi transport modulator project (AID 636; in the data active = inhibition above about 31%); conditions: absorbance 615 nm, about 18 h, stronger effect = higher value
[8] = growth suppression of yeast trafficking mutant, preliminary HTS, modulators of trafficking downstream of Golgi apparatus project, 1536-format plate, OD 615 nm (AID 637; in the data active = inhibition above about 30%); conditions: yeast transport mutant growth, absorbance 615 nm, 18 h; stronger effect = higher value
[9] = H69AR cells + 2 uM doxorubicin, measured here: viability with 2 uM doxorubicin, stronger effect = lower value
[10] = H69AR cells, compound alone cytotoxicity

Receptor tyrosine-protein kinase erbB-2 (Homo sapiens), sequence (P04626 whole entry, looked up): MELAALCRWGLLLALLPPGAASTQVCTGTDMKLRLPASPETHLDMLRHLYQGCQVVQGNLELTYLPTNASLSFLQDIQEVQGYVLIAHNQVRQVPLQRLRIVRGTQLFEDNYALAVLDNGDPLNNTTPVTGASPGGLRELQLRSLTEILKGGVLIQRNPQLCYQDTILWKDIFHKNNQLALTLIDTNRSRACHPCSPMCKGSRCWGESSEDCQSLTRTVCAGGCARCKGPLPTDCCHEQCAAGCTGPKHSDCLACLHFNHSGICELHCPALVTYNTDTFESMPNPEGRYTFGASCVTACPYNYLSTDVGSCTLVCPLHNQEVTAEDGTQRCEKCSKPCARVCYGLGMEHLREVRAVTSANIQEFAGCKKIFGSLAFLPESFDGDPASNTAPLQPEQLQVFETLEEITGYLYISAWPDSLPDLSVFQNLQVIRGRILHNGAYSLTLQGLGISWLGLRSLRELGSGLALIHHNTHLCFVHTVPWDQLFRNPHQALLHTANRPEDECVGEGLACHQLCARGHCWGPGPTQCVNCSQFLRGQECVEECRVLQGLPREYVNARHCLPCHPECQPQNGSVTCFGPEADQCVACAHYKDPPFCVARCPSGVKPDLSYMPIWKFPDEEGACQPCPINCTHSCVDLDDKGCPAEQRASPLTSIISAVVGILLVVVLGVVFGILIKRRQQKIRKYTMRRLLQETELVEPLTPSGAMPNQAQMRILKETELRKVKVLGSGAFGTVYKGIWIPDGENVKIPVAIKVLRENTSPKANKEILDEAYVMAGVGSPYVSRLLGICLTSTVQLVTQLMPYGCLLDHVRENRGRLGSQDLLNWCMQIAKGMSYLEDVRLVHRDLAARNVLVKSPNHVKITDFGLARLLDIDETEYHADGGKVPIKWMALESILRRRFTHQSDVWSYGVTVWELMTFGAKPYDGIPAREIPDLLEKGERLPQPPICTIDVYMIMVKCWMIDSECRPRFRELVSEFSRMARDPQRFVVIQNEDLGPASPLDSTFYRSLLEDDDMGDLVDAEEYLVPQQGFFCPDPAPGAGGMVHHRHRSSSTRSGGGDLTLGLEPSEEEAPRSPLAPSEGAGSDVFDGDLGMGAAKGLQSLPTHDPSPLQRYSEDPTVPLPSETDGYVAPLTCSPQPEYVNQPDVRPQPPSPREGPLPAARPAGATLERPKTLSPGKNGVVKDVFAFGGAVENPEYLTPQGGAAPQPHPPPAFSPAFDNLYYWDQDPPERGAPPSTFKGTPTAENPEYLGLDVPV

Structure (SMILES)	viability [1]	Her2 level [2]	viability [3]	viability [4]	viability [5]	differential viability (reversal) ([6]; H69AR cells + 2 uM doxorubicin)	viability [6, 9]	viability [6, 10]	inhibition [7]	inhibition [8]
O=C(Cn1ncc2c(=O)oc3ccccc3c21)NCC1CCCO1 (stereo not given)	104%	102% (inactive)	104% (inactive)	108% (inactive)	94.8% (inactive)	-7.15% (inactive)	102%	94.8%	-3.59% (inactive)	-1.17% (inactive)
CC(C)(C)n1ncc2c(=O)n(CC(=O)NCc3ccco3)cnc21	91.5%	94% (inactive)	91.5% (inactive)	111% (inactive)	68.5% (inactive)	-12.3% (inactive)	80.8%	68.5%	-1.45% (inactive)	-10.5% (inactive)
c1ccc(-n2nnnc2OCCOc2nnnn2-c2ccccc2)cc1	92%	106% (inactive)	92% (inactive)	82.2% (inactive)	80.4% (inactive)	-6.12% (inactive)	86.5%	80.4%	-2.24% (inactive)	9.18% (inactive)
CC(Oc1ccc(Br)cc1)C(=O)N1CCc2ccccc21 (stereo not given)	85.5%	96.5% (inactive)	85.5% (inactive)	107% (inactive)	96.9% (inactive)	9.3% (inactive)	87.6%	96.9%	-2.76% (inactive)	-3.02% (inactive)
Cc1cc(C)n2nc(SCc3cc(=O)n4ccccc4n3)nc2n1	100%	72.5% (inactive)	100% (inactive)	107% (inactive)	101% (inactive)	5.5% (inactive)	95.3%	101%	-4.47% (inactive)	-1% (inactive)
Cc1cc(C)n2nc(C(=O)NCc3ccco3)nc2n1	101%	90% (inactive)	101% (inactive)	91.4% (inactive)	99% (inactive)	4.53% (inactive)	94.5%	99%	-0.26% (inactive)	-5.32% (inactive)
CCC(C)(C(=O)NC1CCCCC1)N(Cc1ccco1)C(=O)c1cnccn1 (stereo not given)	82%	98% (inactive)	82% (inactive)	88.7% (inactive)	97.5% (inactive)	8.25% (inactive)	89.2%	97.5%	-0.78% (inactive)	-3.77% (inactive)
CCOC(=O)c1ccccc1NC(=O)Cn1cnc2c(cnn2-c2ccc(OC)cc2)c1=O	89.5%	91.5% (inactive)	89.5% (inactive)	81.4% (inactive)	101% (inactive)	1.5% (inactive)	99.7%	101%	-5.54% (inactive)	1.83% (inactive)
S=c1[nH]nc(-c2cccc(Br)c2)o1	91%	130% (inactive)	91% (inactive)	88.2% (inactive)	96.1% (inactive)	3.51% (inactive)	92.6%	96.1%	-1.58% (inactive)	-8.83% (inactive)
CCOc1cc(N2CCOCC2)c(OCC)cc1NC(=O)COC(=O)CCc1c[nH]c2ccccc12	97.5%	98.5% (inactive)	97.5% (inactive)	105% (inactive)	99.4% (inactive)	4.66% (inactive)	94.8%	99.4%	-8.38% (inactive)	-8.83% (inactive)
CCn1c(C)cc(=S)c2ccccc21	114%	99.5% (inactive)	114% (inactive)	98.6% (inactive)	91.2% (inactive)	3.92% (inactive)	87.3%	91.2%	1.22% (inactive)	-3.65% (inactive)
Cc1cccn2c(=O)c3cc(C#N)c(=NC(=O)c4cccnc4)n(CC4CCCO4)c3nc12 (stereo not given)	92.5%	108% (inactive)	92.5% (inactive)	94.4% (inactive)	71.1% (inactive)	27% (inactive)	44.1%	71.1%	-1.18% (inactive)	-9.35% (inactive)
Cc1onc(-c2ccccc2Cl)c1C(=O)Nc1cccc(-c2cn3cccnc3n2)c1	104%	84% (inactive)	104% (inactive)	71.4% (inactive)	85.6% (inactive)	1.15% (inactive)	84.5%	85.6%	-5.39% (inactive)	-1.82% (inactive)
O=C(c1ccc2c(c1)[nH]c(=S)n1c3ccccc3nc21)N1CCN(c2ncccn2)CC1	100%	82% (inactive)	100% (inactive)	88.7% (inactive)	96.3% (inactive)	5.5% (inactive)	90.8%	96.3%	-3.95% (inactive)	3.67% (inactive)
CCOc1cc(C(=O)NCc2nnc(SCC(=O)OC)n2C)cc(OCC)c1OCC	98%	85% (inactive)	98% (inactive)	104% (inactive)	95.8% (inactive)	8.31% (inactive)	87.5%	95.8%	-6.84% (inactive)	-2% (inactive)
O=C1CC(c2ccc(S(=O)(=O)N3CCN(c4ccccc4)CC3)cc2)CN1 (stereo not given)	96%	90% (inactive)	96% (inactive)	93% (inactive)	96.4% (inactive)	1.82% (inactive)	94.6%	96.4%	-7.3% (inactive)	-10% (inactive)

Structure (SMILES)	viability [1]	Her2 level [2]	viability [3]	viability [4]	viability [5]	differential viability (reversal) ([6]; H69AR cells + 2 uM doxorubicin)	viability [6, 9]	viability [6, 10]	inhibition [7]	inhibition [8]
COc1ccc(C(=O)NCc2nnc(SCC(=O)Nc3cc(C)cc(C)c3)o2)cc1OC	89.5%	102% (inactive)	89.5% (inactive)	99.6% (inactive)	89.3% (inactive)	7.32% (inactive)	82%	89.3%	0.13% (inactive)	1.33% (inactive)
CCn1cc(C(C)NC(=O)COc2ccc(Cl)cc2C)c(C)n1 (stereo not given)	97%	101% (inactive)	97% (inactive)	93.9% (inactive)	105% (inactive)	13.9% (inactive)	91.3%	105%	-2.89% (inactive)	-4% (inactive)
O=C(CCNC(=O)Cn1ccc2ccccc2c1=O)NCCN1CCc2ccccc2C1	118%	98% (inactive)	118% (inactive)	87.3% (inactive)	91.8% (inactive)	0.755% (inactive)	91%	91.8%	-7.63% (inactive)	-8.18% (inactive)
Cc1csc2nc3ccccc3c(=O)n12	100%	91% (inactive)	100% (inactive)	103% (inactive)	94.7% (inactive)	1.49% (inactive)	93.2%	94.7%	-1.84% (inactive)	1.31% (inactive)
O=C(c1cccnc1)N1CCc2ccccc21	74%	77.5% (inactive)	74% (inactive)	88.1% (inactive)	95% (inactive)	-16.3% (inactive)	111%	95%	-5.68% (inactive)	-0.16% (inactive)
CCN(CC)S(=O)(=O)c1ccc(NC2CCCc3ccccc32)nc1 (stereo not given)	71.5%	77% (inactive)	71.5% (inactive)	88.6% (inactive)	86% (inactive)	0.97% (inactive)	85.1%	86%	-4.46% (inactive)	-3.17% (inactive)
Nc1ccc(C(=O)OCCCc2nc3ccccc3[nH]2)cc1	92%	107% (inactive)	92% (inactive)	97.9% (inactive)	99.1% (inactive)	1.74% (inactive)	97.4%	99.1%	5.41% (inactive)	-19.1% (inactive)
Cn1c(=O)c2[nH]c(NCC3CCCO3)nc2n(-c2ccccc2)c1=O (stereo not given)	94.5%	81% (inactive)	94.5% (inactive)	116% (inactive)	102% (inactive)	10.4% (inactive)	91.5%	102%	-4.87% (inactive)	3.67% (inactive)
CCC(C)NC(=O)C1(C)CCC(=O)N1CCc1ccc(OC)c(OC)c1 (stereo not given)	104%	95% (inactive)	104% (inactive)	95.4% (inactive)	86.1% (inactive)	-8.14% (inactive)	94.2%	86.1%	-1.04% (inactive)	-1.27% (inactive)
Cc1ccc2cc3cc(C(=O)N4CC(C)CC(C)C4)oc3nc2c1 (stereo not given)	108%	78.5% (inactive)	108% (inactive)	69.3% (inactive)	89.2% (inactive)	3.71% (inactive)	85.5%	89.2%	-2.47% (inactive)	-6.35% (inactive)
COc1ccc(N2CCN(c3ncnc4c3cnn4-c3ccc(C)cc3C)CC2)cc1	81%	72.5% (inactive)	81% (inactive)	87.1% (inactive)	66.2% (inactive)	46.8% (inactive)	19.4%	66.2%	-1.58% (inactive)	-1.29% (inactive)
CCOC(=O)c1ccccc1NC(=O)c1cc2sccc2n1C	90%	96% (inactive)	90% (inactive)	70.5% (inactive)	81% (inactive)	3.9% (inactive)	77%	81%	1.23% (inactive)	-2.38% (inactive)
Cc1ccc(C(=O)NCc2ccc3c(c2)OCO3)cc1S(=O)(=O)N1CCCCC1	91.5%	100% (inactive)	91.5% (inactive)	96.6% (inactive)	96.2% (inactive)	-2.33% (inactive)	98.5%	96.2%	-3.2% (inactive)	-7.14% (inactive)
O=C(CN(Cc1ccco1)C(=O)CNS(=O)(=O)c1ccc(F)cc1)NCCc1ccccc1	78%	91.5% (inactive)	78% (inactive)	85.8% (inactive)	91.9% (inactive)	0.9% (inactive)	91%	91.9%	-6.35% (inactive)	-2.79% (inactive)
CN(C)c1ccc(CNCCC2(O)CCOC(C)(C)C2)cc1 (stereo not given)	89%	86% (inactive)	89% (inactive)	95.3% (inactive)	102% (inactive)	7.18% (inactive)	95%	102%	-6.08% (inactive)	1.64% (inactive)
